Experimental findings from ChEMBL document CHEMBL2163247, “Multitargeted drug development: Discovery and profiling of dihydroxy substituted 1-aza-9-oxafluorenes as lead compounds targeting Alzheimer disease relevant kinases” (Bioorg Med Chem Lett, 2012) are described below.

Activity calls are given as the source filed them. The calls are words filed in the database; no cut-off is given here. A value given as a limit tells only on which side of the number the result lay.

A short description of series [1]: Inhibition of CDK4/Cyclin D. A digest of the protocol: (§1)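 Ki values were calculated from measured IC50 values of kinase inhibition.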
Series [2] addresses Cyclin-dependent kinase 5/CDK5 activator 1 (Homo sapiens, UniProt Q00535). Description: Inhibition of CDK5/p25. Type of series: protein-complex assay. An outline of the steps:
as §1

The target in series [3] is Glycogen synthase kinase-3 beta (Homo sapiens, UniProt P49841). Description: Inhibition of GSK3beta. A digest of the protocol: as §1
In series [4] the target is Cyclin-dependent kinase 2/cyclin E (Homo sapiens, UniProt P24941). Description: Inhibition of CDK2/Cyclin E. Type of series: protein-complex assay. An outline of the steps:
as §1

The target in series [5] is Cyclin-dependent kinase 1/cyclin B1 (Homo sapiens, UniProt P06493). Description: Inhibition of CDK1/Cyclin B. Type of series: protein-complex assay. A digest of the protocol:
as §1

The test system of series [6] is N2a. Description: Cytotoxicity against mouse N2A cells up to 90 uM by MTT assay. Type of series: cell-based. A digest of the protocol:
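N2A cells were treated at up to 90 µM. MTT was added in triplicate to a final 1 mg/mL for 2 h. Medium was removed, formazan taken up in DMSO plus glycine buffer (0.1 M glycine, pH 10.5, 0.1 M NaCl), and absorbance read at 550 nm. Cells lysed with 1% Triton X-100 set 100% death; untreated cells served as reference.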

Series [7] has as its system N2a. Description: Cytotoxicity against mouse N2A cells up to 90 uM by LDH assay. Type of series: cell-based. A digest of the protocol: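 Membrane integrity in N2A cells was read as extracellular lactate dehydrogenase activity, at compound concentrations up to 90 µM. Absorbance was read at 492 nm 20 min after adding the reagent mixture and compared with compound-free cells.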

Series [8] addresses Protein kinase C alpha type (Homo sapiens, UniProt P17252). Description: Inhibition of PKCalpha.
Series [9] concerns the target Protein kinase C gamma type (Homo sapiens, UniProt P05129). Description: Inhibition of PKCgamma.
The target in series [10] is T1, Protein kinase C epsilon type (Homo sapiens, UniProt Q02156).
T1 sequence (Q02156 whole entry): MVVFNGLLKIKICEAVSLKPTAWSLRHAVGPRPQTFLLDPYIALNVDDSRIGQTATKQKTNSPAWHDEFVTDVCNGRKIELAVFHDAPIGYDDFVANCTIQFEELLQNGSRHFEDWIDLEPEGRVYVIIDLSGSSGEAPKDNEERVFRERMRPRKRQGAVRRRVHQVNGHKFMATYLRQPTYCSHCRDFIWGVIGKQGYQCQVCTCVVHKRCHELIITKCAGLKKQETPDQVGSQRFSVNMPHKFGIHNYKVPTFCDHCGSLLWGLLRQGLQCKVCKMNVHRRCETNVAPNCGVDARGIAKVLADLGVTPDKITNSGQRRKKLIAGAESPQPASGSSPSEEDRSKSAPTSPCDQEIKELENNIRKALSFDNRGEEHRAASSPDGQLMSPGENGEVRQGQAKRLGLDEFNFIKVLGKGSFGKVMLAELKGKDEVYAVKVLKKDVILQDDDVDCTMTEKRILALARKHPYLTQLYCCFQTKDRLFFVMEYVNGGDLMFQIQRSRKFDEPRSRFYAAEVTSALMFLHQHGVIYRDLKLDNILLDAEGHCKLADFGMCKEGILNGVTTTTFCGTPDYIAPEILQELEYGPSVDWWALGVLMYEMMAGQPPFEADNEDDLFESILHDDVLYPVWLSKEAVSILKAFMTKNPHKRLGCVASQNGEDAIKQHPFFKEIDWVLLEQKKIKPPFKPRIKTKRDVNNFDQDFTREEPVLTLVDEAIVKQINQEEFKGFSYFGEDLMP
Description: Inhibition of PKCepsilon.

Series [11] addresses T2, Protein kinase C iota type (Homo sapiens, UniProt P41743).
T2 sequence (P41743 whole entry): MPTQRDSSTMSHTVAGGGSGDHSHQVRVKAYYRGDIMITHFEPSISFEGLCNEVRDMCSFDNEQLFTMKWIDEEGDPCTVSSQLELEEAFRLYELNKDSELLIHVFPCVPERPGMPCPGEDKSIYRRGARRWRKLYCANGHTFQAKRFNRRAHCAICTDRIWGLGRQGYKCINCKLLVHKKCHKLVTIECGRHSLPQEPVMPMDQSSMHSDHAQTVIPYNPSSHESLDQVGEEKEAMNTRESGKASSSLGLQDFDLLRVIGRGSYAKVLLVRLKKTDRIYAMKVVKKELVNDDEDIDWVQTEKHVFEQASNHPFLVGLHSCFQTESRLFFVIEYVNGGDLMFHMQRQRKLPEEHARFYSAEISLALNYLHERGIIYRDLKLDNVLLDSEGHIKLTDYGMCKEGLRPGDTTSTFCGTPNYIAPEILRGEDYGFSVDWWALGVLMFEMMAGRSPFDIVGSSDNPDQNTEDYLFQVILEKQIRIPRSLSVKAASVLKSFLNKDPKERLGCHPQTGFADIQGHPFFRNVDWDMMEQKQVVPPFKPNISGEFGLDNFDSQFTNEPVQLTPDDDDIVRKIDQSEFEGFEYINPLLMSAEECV
Description: Inhibition of PKCiota.

In series [12] the target is Vascular endothelial growth factor receptor 2 (Homo sapiens, UniProt P35968). Description: Inhibition of VEGFR2.
Series [13] addresses Receptor tyrosine-protein kinase erbB-2 (Homo sapiens, UniProt P04626). Description: Inhibition of ERBB2.
A further series concerns the target Angiopoietin-1 receptor (Homo sapiens, UniProt Q02763). Description: Inhibition of TIE2.
The target in the next series is CDK6/cyclin D1 (Homo sapiens, UniProt Q00534). Description: Inhibition of CDK6/Cyclin D1. Type of series: protein-complex assay.
The target in another series is Wee1-like protein kinase (Homo sapiens, UniProt P30291). Description: Inhibition of WEE1.
Series [14] deals with Casein kinase I isoform alpha (Homo sapiens, UniProt P48729). Description: Inhibition of Ck1alpha1.
Series [15] deals with Cdk5-Cdk5r1 complex (Mus musculus) (UniProt P49615+P61809). Description: Inhibition of CDK5/p25-mediated Tau S202/T205 phosphorylation in mouse N2A cells at 2.6 to 24 uM after 16 hrs by immunoblot analysis. In kind it is cell-based. A digest of the protocol: (§2)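 Mouse N2A cells stably transfected with a 3-repeat tau construct were grown 24 h in DMEM/HAMs F-12 (pH 7.4), 5% FBS, 2 mM L-glutamine and gentamicin (37 °C, 5% CO2). They were then exposed 16 h to inhibitor diluted from a 25 mM DMSO stock (final DMSO ≤0.4%, also in controls). Lysate proteins were run on 8% SDS–PAGE, blotted to PVDF, and probed for phospho-Ser202/Thr205 tau.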
(Immunoblotting shows a protein as a band on a membrane.)

Series [16] addresses Glycogen synthase kinase-3 beta (Mus musculus) (UniProt Q9WV60). Description: Inhibition of GSK3beta-mediated Tau S202/T205 phosphorylation in mouse N2A cells at 2.6 to 24 uM after 16 hrs by immunoblot analysis. In kind it is cell-based. An outline of the steps: as §2

Sequence of Glycogen synthase kinase-3 beta (P49841 whole entry): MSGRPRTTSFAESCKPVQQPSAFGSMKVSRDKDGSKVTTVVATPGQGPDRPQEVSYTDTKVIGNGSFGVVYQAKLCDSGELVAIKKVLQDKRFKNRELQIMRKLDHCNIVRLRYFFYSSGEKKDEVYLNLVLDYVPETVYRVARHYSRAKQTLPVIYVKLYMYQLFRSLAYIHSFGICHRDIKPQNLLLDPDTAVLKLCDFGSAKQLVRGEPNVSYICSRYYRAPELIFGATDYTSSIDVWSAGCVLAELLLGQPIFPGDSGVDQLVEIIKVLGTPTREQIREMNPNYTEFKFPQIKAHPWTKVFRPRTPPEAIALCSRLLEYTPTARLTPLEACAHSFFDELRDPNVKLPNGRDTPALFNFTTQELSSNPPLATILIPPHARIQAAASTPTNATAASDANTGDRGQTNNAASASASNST
Sequence of Cyclin-dependent kinase 5/CDK5 activator 1 (Q00535 whole entry): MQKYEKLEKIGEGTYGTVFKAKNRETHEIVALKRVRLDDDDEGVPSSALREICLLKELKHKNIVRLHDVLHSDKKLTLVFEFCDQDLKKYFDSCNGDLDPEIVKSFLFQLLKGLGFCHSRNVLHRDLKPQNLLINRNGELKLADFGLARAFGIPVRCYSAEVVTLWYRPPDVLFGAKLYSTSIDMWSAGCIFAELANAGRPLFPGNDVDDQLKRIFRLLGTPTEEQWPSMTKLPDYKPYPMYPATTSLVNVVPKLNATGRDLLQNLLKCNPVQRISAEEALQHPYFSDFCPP
Sequence of Cyclin-dependent kinase 5/CDK5 activator 1 (Q15078 whole entry, further chain): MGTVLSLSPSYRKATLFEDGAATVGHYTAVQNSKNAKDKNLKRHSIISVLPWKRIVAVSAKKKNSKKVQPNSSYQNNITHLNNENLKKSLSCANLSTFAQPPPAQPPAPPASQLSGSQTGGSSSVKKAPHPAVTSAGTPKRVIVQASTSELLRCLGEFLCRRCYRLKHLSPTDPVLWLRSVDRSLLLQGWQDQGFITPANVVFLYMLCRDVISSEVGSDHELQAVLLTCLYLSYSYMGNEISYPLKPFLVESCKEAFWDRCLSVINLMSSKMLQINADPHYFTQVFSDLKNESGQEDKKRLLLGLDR
Sequence of Cyclin-dependent kinase 1/cyclin B1 (P06493 whole entry): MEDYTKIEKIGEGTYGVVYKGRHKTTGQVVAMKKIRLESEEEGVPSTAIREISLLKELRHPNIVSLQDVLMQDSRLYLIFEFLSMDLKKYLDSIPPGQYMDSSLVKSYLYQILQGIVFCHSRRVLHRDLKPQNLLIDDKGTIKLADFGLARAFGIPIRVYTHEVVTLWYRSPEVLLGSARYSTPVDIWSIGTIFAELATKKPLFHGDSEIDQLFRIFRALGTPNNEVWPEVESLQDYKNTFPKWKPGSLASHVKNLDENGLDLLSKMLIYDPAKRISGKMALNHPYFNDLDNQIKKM
Sequence of Cyclin-dependent kinase 1/cyclin B1 (P14635 whole entry, further chain): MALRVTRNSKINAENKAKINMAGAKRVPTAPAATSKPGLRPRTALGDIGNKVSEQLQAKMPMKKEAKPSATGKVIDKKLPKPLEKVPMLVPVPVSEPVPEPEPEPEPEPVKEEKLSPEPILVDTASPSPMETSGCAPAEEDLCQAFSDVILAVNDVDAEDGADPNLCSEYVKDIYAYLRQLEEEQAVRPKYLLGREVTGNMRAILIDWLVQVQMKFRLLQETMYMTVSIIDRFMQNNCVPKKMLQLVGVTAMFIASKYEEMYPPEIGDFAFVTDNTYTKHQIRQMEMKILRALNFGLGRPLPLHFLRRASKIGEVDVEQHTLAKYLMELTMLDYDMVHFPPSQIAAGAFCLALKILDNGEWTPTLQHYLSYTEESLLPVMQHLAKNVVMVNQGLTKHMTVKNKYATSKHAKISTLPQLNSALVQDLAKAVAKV
Sequence of Vascular endothelial growth factor receptor 2 (P35968 whole entry): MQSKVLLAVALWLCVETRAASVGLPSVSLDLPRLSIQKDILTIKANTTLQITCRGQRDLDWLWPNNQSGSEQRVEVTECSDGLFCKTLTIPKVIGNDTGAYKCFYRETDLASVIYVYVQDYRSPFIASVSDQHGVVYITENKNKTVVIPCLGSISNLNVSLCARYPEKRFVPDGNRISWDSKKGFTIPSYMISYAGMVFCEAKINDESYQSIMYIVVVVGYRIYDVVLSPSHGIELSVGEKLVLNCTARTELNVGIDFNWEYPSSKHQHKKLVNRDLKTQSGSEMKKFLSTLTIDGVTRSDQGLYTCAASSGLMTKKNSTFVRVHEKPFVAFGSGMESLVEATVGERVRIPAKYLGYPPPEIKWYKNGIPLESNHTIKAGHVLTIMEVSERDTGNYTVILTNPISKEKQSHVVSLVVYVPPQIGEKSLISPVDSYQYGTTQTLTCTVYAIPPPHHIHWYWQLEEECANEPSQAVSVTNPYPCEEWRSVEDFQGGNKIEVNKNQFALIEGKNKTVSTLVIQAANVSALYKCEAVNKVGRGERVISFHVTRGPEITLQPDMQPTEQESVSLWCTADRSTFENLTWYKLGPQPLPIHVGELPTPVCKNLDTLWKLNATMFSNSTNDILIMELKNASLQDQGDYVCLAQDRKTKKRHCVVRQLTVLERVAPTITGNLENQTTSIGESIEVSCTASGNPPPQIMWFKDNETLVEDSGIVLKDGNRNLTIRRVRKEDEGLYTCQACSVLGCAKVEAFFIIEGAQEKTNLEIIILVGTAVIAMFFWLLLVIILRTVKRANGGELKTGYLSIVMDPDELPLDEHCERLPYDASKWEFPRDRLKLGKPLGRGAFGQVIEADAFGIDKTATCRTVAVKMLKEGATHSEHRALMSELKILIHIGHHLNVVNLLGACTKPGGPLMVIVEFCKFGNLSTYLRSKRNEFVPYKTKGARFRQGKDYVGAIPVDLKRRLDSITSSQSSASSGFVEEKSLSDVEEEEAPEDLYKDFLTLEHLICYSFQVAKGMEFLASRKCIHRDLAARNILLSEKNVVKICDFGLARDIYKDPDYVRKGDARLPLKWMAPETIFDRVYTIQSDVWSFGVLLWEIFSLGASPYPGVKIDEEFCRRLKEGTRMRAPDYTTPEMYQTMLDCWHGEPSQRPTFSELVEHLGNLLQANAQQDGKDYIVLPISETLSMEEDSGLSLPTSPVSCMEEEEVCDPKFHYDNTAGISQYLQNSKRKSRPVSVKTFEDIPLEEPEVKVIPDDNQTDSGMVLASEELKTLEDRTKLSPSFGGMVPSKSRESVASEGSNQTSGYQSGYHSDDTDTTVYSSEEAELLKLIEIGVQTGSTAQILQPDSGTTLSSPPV
Sequence of Cdk5-Cdk5r1 complex (Mus musculus) (P49615 whole entry, looked up): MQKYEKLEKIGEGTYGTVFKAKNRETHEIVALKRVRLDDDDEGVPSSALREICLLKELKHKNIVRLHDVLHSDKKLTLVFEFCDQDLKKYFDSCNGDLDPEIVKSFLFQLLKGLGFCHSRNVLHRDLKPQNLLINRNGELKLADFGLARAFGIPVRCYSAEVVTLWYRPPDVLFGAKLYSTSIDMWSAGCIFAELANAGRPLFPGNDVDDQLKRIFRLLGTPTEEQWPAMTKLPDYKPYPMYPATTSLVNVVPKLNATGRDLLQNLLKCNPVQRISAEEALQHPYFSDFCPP
Sequence of Cdk5-Cdk5r1 complex (Mus musculus) (P61809 whole entry, looked up): as the sequence (Q15078 whole entry, further chain) above, with V68A, N76S, T79A, G121V, V133I counted along it
Sequence of CDK6/cyclin D1 (P24385 whole entry): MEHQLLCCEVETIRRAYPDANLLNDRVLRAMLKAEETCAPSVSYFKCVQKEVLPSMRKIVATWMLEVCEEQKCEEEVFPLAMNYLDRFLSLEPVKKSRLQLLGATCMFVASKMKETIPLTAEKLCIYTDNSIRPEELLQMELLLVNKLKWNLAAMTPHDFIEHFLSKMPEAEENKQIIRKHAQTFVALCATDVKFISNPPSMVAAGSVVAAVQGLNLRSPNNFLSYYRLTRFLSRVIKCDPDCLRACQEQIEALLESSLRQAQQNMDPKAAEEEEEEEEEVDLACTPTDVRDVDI
Sequence of CDK6/cyclin D1 (Q00534 whole entry): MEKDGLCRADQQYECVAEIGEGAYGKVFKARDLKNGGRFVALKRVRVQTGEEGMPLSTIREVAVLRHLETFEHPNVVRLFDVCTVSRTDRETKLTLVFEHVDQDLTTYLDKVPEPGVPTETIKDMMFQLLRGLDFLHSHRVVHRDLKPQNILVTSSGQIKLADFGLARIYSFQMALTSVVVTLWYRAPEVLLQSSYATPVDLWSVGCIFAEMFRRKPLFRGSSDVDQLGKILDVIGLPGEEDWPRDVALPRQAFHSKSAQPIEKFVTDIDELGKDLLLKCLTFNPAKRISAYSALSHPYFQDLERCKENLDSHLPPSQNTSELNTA
Sequence of Glycogen synthase kinase-3 beta (Mus musculus) (Q9WV60 whole entry, looked up): as the sequence (P49841 whole entry) above, with T390P, T392A, A400T, T402A counted along it

On to `COc1cnc2oc3ccc(O)cc3c2c1-c1ccccc1`, for which the inhibition constant (Ki) was 93.6 µM in series [1]; greater than 1000 µM in series [2]; 14.8 µM in series [3]; 24 µM in series [4]; 5.3 µM in [5].
For `COc1ccc2oc3ncc(O)c(-c4ccccc4)c3c2c1` the same measures were 144 µM, greater than 1000 µM, greater than 1000 µM, greater than 1000 µM and greater than 1000 µM.
On to `Oc1ccc2oc3ncc(O)c(-c4ccccc4)c3c2c1`, for which the inhibitory constant (Ki) in series [1] was 18.5 µM; in series [2], 0.11 µM; in [3] it was 0.02 µM; in series [8] it was greater than 1000 µM; in series [9] it was greater than 1000 µM; in series [10], greater than 1000 µM. For the same compound, the Ki is greater than 1000 µM in [11]; greater than 1000 µM in [12]; greater than 1000 µM in [13]; greater than 1000 µM at Angiopoietin-1 receptor; 773 µM on CDK6/cyclin D1; greater than 1000 µM on Wee1-like protein kinase. The inhibition constant Ki is greater than 1000 µM in series [14], 0.6 µM in series [4] and 0.01 µM in [5]. Also, the Activity result in the series with N2a [6] and in the series on N2a [7] was “Non-toxic” in each case. Also, the inhibition entry in series [15] and in [16] was “Active” in each case.
In the case of `Oc1ccc2oc3ncc(OCc4ccccc4)c(-c4ccccc4)c3c2c1`, the Ki was 36.6 µM in [1]; greater than 1000 µM in series [2]; 5.8 µM in series [3]; 6.4 µM in [4]; 2.3 µM in series [5].
In the case of `COc1ccc2oc3ncc(OC)c(-c4ccccc4)c3c2c1`, the inhibition constant (Ki) in series [1], in series [2], in series [3], in series [4] and in series [5] was greater than 1000 µM each time.
As to `COc1ccc2oc3ncc(OCc4ccccc4)c(-c4ccccc4)c3c2c1`, the Ki in [1] was greater than 1000 µM; in [2] it was 26.1 µM; in series [3], 0.02 µM; in series [4], greater than 1000 µM; in series [5], greater than 1000 µM.
On to `Cc1cc2oc3ncc(OCc4ccccc4)c(-c4ccccc4)c3c2cc1O`, for which the results for the Ki in [2], in series [3] and in series [5] were 25.3 µM, 5.8 µM and 1.3 µM, respectively.
In the same order, the values of `Oc1cnc2oc3c4ccccc4c(O)cc3c2c1-c1ccccc1` are 0.07 µM, 0.01 µM and 0.7 µM.
For `Oc1cc2c(oc3ncc(OCc4ccccc4)c(-c4ccccc4)c32)c2ccccc12` the same measures were 2.1 µM, 1.6 µM and 0.09 µM.

As usually defined, the Ki is the dissociation constant of the complex between target and ligand, obtained from inhibition or displacement. Low values mean a stronger hold on the target, high ones a looser hold on the target.
